A word on the Cmax: it is the peak of the concentration-time curve. A word on the Tmax: it is the time at which the peak concentration occurs. For orientation: Vd/F means the volume of distribution divided by bioavailability. One may read the AUC(0-t) as exposure summed from dosing to a finite time, without extrapolation to infinity. A low value points to less exposure.

In brackets after ≈: the same amount, converted by molar mass. Read-outs that look alike come from different tables or passages of the source.

Consider 2 compounds from paper PMC8301548 (Clinical and Translational Science, 2021).

The format of data set [1] is in vivo. The conditions noted are these: human, serum, po, 300 mg, 300 mg single oral dose of allopurinol; for Cmax / Vd/F / AUC(0-t): mean ± SE; for Tmax: median (range); for Vd/F: V/F (apparent volume of distribution).
Data set [2] can be described thus: Tolerability in the clinical study. Format: in vivo, human. The conditions noted are these: 19 healthy volunteers who completed the study; 300 mg oral allopurinol. The essentials: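 Healthy adults aged 18–50 were screened by medical-history questionnaire. Exclusions were HLA‑B*58:01 carriers, interacting medications, liver enzymes or creatinine >1.5× normal range, and abnormal platelet or white-cell counts. […] In one protocol they continued 300 mg once daily, with a final dose on day 6. In the other they received a single dose only.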

Data set [3] relates to serum uric acid (SUA). The note with it: cited from earlier work.
In the next data set the test system is BCRP. The note with it: cited from earlier work.
Data set [4] is described as follows: Population PK model of oxypurinol. The note with it: for Kfm (formation rate constant): final PK model. Format: in vivo, human.
In data set [5] the test system is serum uric acid (SUA). Format: in vivo, human.

For the compound `Oc1ncnc2[nH]ncc12` [Allopurinol, allopurinol], the Cmax in data set [1] (genotype (0) CC, n=9) came out at 1370 ± 130 ng/mL; in data set [1] (genotype (1) CA, n=7), 1930 ± 617 ng/mL; in data set [1] (genotype (2) AA, n=3) it was 1550 ± 453 ng/mL. For the same compound, the Tmax in data set [1] (genotype (0) CC) amounted to 1.5 h; in data set [1] (genotype (1) CA) it was 1 h; in data set [1] (genotype (2) AA), 2 h. Besides, the Vd/F stood at 149 ± 17 L in data set [1] (genotype (0) CC), 160 ± 22.3 L in data set [1] (genotype (1) CA) and 148 ± 40.9 L in data set [1] (genotype (2) AA). In data set [2], the tolerability result is “well‐tolerated”. In addition, in the data set with serum uric acid (SUA) [3], the “patients reaching an acceptable treatment end point” value was 21%. Also, the BCRP substrate result in the data set on BCRP was “substrates of BCRP”.

On to `O=c1[nH]c(=O)c2c[nH]nc2[nH]1` [Oxypurinol, oxypurinol], for which the AUC(0-t) in data set [1] (AUC0–24, genotype (0) CC) is 93900 ± 8070 ng·h/mL; in data set [1] (AUC0–24, genotype (1) CA), 93400 ± 9990 ng·h/mL; in data set [1] (AUC0–24, genotype (2) AA), 105000 ± 20600 ng·h/mL. Moreover, the Cmax in data set [1] (genotype (0) CC, n=9) came out at 5930 ± 409 ng/mL; in data set [1] (genotype (1) CA, n=7), 6440 ± 592 ng/mL; in data set [1] (genotype (2) AA, n=3), 6380 ± 1350 ng/mL. The Tmax in data set [1] (genotype (0) CC) came to 4 h; in data set [1] (genotype (1) CA), 4 h; in data set [1] (genotype (2) AA), 6 h. Besides, the Vd/F is 49.9 ± 4.53 L in data set [1] (genotype (0) CC); 61.9 ± 9.58 L in data set [1] (genotype (1) CA); 56.6 ± 11.6 L in data set [1] (genotype (2) AA); 57 L in data set [4] (male, human, plasma, oral, 300 mg). Further, in data set [4] (V/Fm=θV/Fm×(1+θgender), estimate (%RSE) [95% CI]), the “θgender(female), covariate effect on V/Fm” value was “θgender(female) = −0.248 (35.7) [−0.395, −0.067]”. Further, the “Kfm (formation rate constant)” value was 0.771 h⁻¹ in data set [4] (BSV in parentheses in the text) and 0.771 (17.8) [0.535, 1.06] 1/h in data set [4] (estimate (%RSE) [95% CI]). Further, the “lower V/Fm in women compared with men” value in data set [4] (final PK/PD model, gender covariate) is given as 24.8%. Also, the EC50 in the data set with serum uric acid (SUA) [5] (Homo sapiens, read-out: C50 (concentration needed to achieve 50% effect)) was found to be 2.59 µg/mL (≈ 17 µM). In addition, the “Emax (maximum effect)” value in the data set on serum uric acid (SUA) [5] (final PK/PD model, effect on SUA, RSE not given) stood at 1. In the data set with BCRP, the BCRP substrate result was “substrates of BCRP”.
